Laboratory results published in ChEMBL document CHEMBL4041461, “Discovery of 6,7-dihydro-3H-pyrano[4,3-c]isoxazol-3-ones as a new class of pathogen specific anti-leptospiral agents” (Eur J Med Chem, 2017).
Values after ≈ are worked out from the molar mass of the structure shown. Active and inactive are the calls of the source. The rule behind the calls is not given here.

How the values were obtained:
THP-1 [1] = assay: Induction of cell death in human THP1 cells at 0.5 mM after 12 hrs by propidium iodide staining based confocal laser scanning microscopic method; details: thp-1, 12 h, 500 µM
Summary of the method: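 THP-1 cells were treated for 12 h and then stained with propidium iodide. Apoptotic and necrotic cells were counted manually and expressed as a percentage. Untreated cells and tert-butylhydroperoxide served as controls. Data are mean ± SD of triplicates.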

[2] = Antibacterial activity against Leptospira interrogans serovar Autumnalis N2 after 2 hrs by micro dilution assay; type: functional; details: N2, 2 h
[3] = Antibacterial activity against Leptospira interrogans serovar Pyrogenes Salinem after 2 hrs by micro dilution assay; type: functional
[4] = Antibacterial activity against Leptospira interrogans serovar Australis Ballico after 2 hrs by micro dilution assay; type: functional
[5] = Antibacterial activity against Leptospira interrogans serovar Pomona after 2 hrs by micro dilution assay; type: functional
[6] = Antibacterial activity against Leptospira interrogans serovar Hebdomadis after 2 hrs by micro dilution assay; type: functional
[7] = Antibacterial activity against Leptospira interrogans serovar Bataviae Swart after 2 hrs by micro dilution assay; type: functional
[8] = test system: Leptospira interrogans serovar Autumnalis; assay: Antibacterial activity against Leptospira interrogans serovar Autumnalis N2 at 250 ug/mL after 2 hrs by micro dilution assay; type: functional
Summary of the method: (§1)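 Preliminary screen by broth microdilution against L. interrogans serovar Autumnalis strain N2, each compound at 500, 250, 125, 62.5 and 31.25 µg/mL. Growth at each concentration was scored as resistance (R) or inhibition (I), and the MIC was taken from these scores. Triplicates.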

[9] = test system: Leptospira interrogans serovar Autumnalis; assay: Antibacterial activity against Leptospira interrogans serovar Autumnalis N2 at 62.5 ug/mL after 2 hrs by micro dilution assay; type: functional; summary of the method: as §1
[10] = Antibacterial activity against Leptospira interrogans serovar Icterohaemorrhagiae RGA after 2 hrs by micro dilution assay; type: functional
[11] = test system: Leptospira interrogans serovar Autumnalis; assay: Antibacterial activity against Leptospira interrogans serovar Autumnalis N2 at 31.25 ug/mL after 2 hrs by micro dilution assay; type: functional; summary of the method: as §1
[12] = Antibacterial activity against Leptospira interrogans serovar Ballum Mus 127 after 2 hrs by micro dilution assay; type: functional; details: Mus 127, 2 h
[13] = test system: Leptospira interrogans serovar Autumnalis; assay: Antibacterial activity against Leptospira interrogans serovar Autumnalis N2 at 500 ug/mL after 2 hrs by micro dilution assay; type: functional; summary of the method: as §1
[14] = (§2) Antibacterial activity against Leptospira interrogans serovar Semaranga after 2 hrs by micro dilution assay; type: functional
[15] = Antibacterial activity against Leptospira interrogans serovar Javanica Poi after 2 hrs by micro dilution assay; type: functional
[16] = Antibacterial activity against Leptospira interrogans serovar Canicola Hond Utrecht IV after 2 hrs by micro dilution assay; type: functional
[17] = Antibacterial activity against Leptospira interrogans serovar Hardjo Hardjoprajitno after 2 hrs by micro dilution assay; type: functional
[18] = test system: Leptospira interrogans serovar Autumnalis; assay: Antibacterial activity against Leptospira interrogans serovar Autumnalis N2 at 125 ug/mL after 2 hrs by micro dilution assay; type: functional; summary of the method: as §1
[19] = Antibacterial activity against Leptospira interrogans serovar Grippotyphosa Moskva V after 2 hrs by micro dilution assay; type: functional
Leptospira interrogans [20] = assay: as §2; type: functional
THP-1 [21] = assay: Induction of cell death in human THP1 cells at >= 75 ug/mL after 12 hrs by propidium iodide staining based confocal laser scanning microscopic method; details: thp-1, 12 h
Summary of the method: (§3)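 THP-1 cells were exposed for 12 h to a range of concentrations, then stained with propidium iodide. PI-positive apoptotic and necrotic cells were counted manually and expressed as a percentage. Controls were untreated cells and tert-butylhydroperoxide. Mean ± SD of triplicates.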

[22] = test system: Leptospira interrogans serovar Canicola; assay: Antibacterial activity against Leptospira interrogans serovar Canicola PAI-1 infected cyclophosphamide-treated BALB/c mouse assessed as inhibition of bacterial renal colonization at 20 mg/kg,ip by RT-qPCR analysis; type: functional, organism-based
Summary of the method: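 Cyclophosphamide-treated BALB/c mice were infected with pathogenic serovar Canicola, then dosed once daily for 3 days at 5, 10 or 20 mg/kg. Controls were untreated mice and doxycycline at 5 mg/kg once daily. Leptospiral load in kidney tissue was measured by qPCR for renal colonization.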

THP-1 [23] = assay: Cytotoxicity against human THP1 cells assessed as cell growth inhibition at >=75 ug/mL after 24 hrs by MTT assay; type: cell-based; details: thp-1, 24 h
[24] = Antibacterial activity against Leptospira interrogans serovar Canicola PAI-1 infected cyclophosphamide-treated BALB/c mouse assessed as mouse survival at 20 mg/kg, ip administered once daily for 3 days; type: functional; details: PAI-1, ip, 72 h
Summary of the method: (§4)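 Cyclophosphamide-treated (Cy-)BALB/c mice were challenged with pathogenic Leptospira Canicola. They were dosed once daily for 3 days at 5, 10 or 20 mg/kg. Controls were untreated mice and doxycycline at 5 mg/kg once daily. Survival was recorded to the end of the study period. Kidneys were checked by 16S qPCR and by re-isolation in EMJH semi-solid medium.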

THP-1 [25] = assay: Cytotoxicity against human THP1 cells assessed as cell growth inhibition upto 25 ug/mL after 24 hrs by MTT assay; type: cell-based; details: thp-1, 24 h
[26] = test system: Leptospira interrogans serovar Canicola; assay: Antibacterial activity against Leptospira interrogans serovar Canicola PAI-1 infected cyclophosphamide-treated BALB/c mouse assessed as inhibition of bacterial renal colonization at 20 mg/kg,ip using EMJH semi solid medium; type: functional, organism-based
Summary of the method: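 Kidneys came from infected cyclophosphamide-treated BALB/c mice dosed once daily for 3 days, including at 20 mg/kg, alongside untreated infected controls. Leptospires were re-isolated by culturing kidney material in semi-solid EMJH medium.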

THP-1 [27] = assay: Induction of cell death in human THP1 cells upto 25 ug/mL after 12 hrs by propidium iodide staining based confocal laser scanning microscopic method; details: thp-1, 12 h; summary of the method: as §3
Leptospira interrogans [28] = assay: Inhibition of Leptospira rRNA gene amplification assessed as thresholod cycle by SYBR Green dye-based RT-qPCR method (reference value: 11.3)
[29] = (§5) Antibacterial activity against Leptospira interrogans serovar Canicola PAI-1 infected cyclophosphamide-treated BALB/c mouse assessed as mouse survival at 5 mg/kg, ip administered once daily for 3 days; type: functional; details: PAI-1, ip, 72 h; summary of the method: as §4
[30] = test system: Leptospira interrogans serovar Canicola; assay: as §5; type: functional; summary of the method: as §4

Row | Compound | MIC [2] [µg/mL] | MIC [3] [µg/mL] | MIC [4] [µg/mL] | MIC [5] [µg/mL] | MIC [6] [µg/mL] | MIC [7] [µg/mL] | Activity [8] | Activity [9] | MIC [10] [µg/mL] | Activity [11] | MIC [12] [µg/mL] | Activity [13] | MIC [15] [µg/mL] | MIC [16] [µg/mL] | MIC [17] [µg/mL] | Activity [18] | MIC [19] [µg/mL] | further results
1 | CC(C)(C)OO [TERT-BUTYL HYDROPEROXIDE] |  |  |  |  |  |  |  |  |  |  |  |  |  |  |  |  |  | Activity (THP-1 [1]): Toxic
2 | CC1(C)CC2=NOC(=O)C2=C(c2cccc3ccccc23)O1 | 250 (≈ 852 µM) | 500 (≈ 1700 µM) | 125 (≈ 426 µM) | 500 (≈ 1700 µM) | 250 (≈ 852 µM) | 125 (≈ 426 µM) | Active | inactive | 250 (≈ 852 µM) | inactive | 125 (≈ 426 µM) | Active | 500 (≈ 1700 µM) | 250 (≈ 852 µM) | 500 (≈ 1700 µM) | inactive | 250 (≈ 852 µM) | MIC [14]: 500 µg/mL (≈ 1700 µM)
3 | CC1CC(=O)c2c(cc3ccccc3c2O)O1 (configuration not stated) |  |  |  |  |  |  | Active | inactive |  | inactive |  | Active |  |  |  | inactive |  | 
4 | COc1cc(OC)c2c(O)c3c(cc2c1)OC(C)C(C)C3=O (configuration not stated) |  |  |  |  |  |  | inactive | inactive |  | inactive |  | inactive |  |  |  | inactive |  | 
5 | COc1ccc(C2=C3C(=O)ON=C3CC(C)(C)O2)cc1 | 250 (≈ 915 µM) | 250 (≈ 915 µM) | 125 (≈ 457 µM) | 250 (≈ 915 µM) | 250 (≈ 915 µM) | 250 (≈ 915 µM) | Active | inactive | 250 (≈ 915 µM) | inactive | 125 (≈ 457 µM) | Active | 250 (≈ 915 µM) | 250 (≈ 915 µM) | 250 (≈ 915 µM) | inactive | 250 (≈ 915 µM) | MIC [14]: 500 µg/mL (≈ 1830 µM)
6 | CC1(C)CC2=NOC(=O)C2=C(c2ccc(Cl)cc2)O1 | 250 (≈ 900 µM) | 250 (≈ 900 µM) | 125 (≈ 450 µM) | 250 (≈ 900 µM) | 250 (≈ 900 µM) | 250 (≈ 900 µM) | Active | inactive | 250 (≈ 900 µM) | inactive | 250 (≈ 900 µM) | Active | 250 (≈ 900 µM) | 125 (≈ 450 µM) | 250 (≈ 900 µM) | inactive | 250 (≈ 900 µM) | MIC (Leptospira interrogans [20]): inactive
7 | CC1(C)CC2=NOC(=O)C2=C(c2ccccc2Cl)O1 |  |  |  |  |  |  | inactive | inactive |  | inactive |  | inactive |  |  |  | inactive |  | 
8 | CC1(C)CC2=NOC(=O)C2=C(c2cccs2)O1 | 250 (≈ 1000 µM) | 125 (≈ 501 µM) | 250 (≈ 1000 µM) | 250 (≈ 1000 µM) | 250 (≈ 1000 µM) | 250 (≈ 1000 µM) | Active | inactive | 250 (≈ 1000 µM) | inactive | 250 (≈ 1000 µM) | Active | 250 (≈ 1000 µM) | 62.5 (≈ 251 µM) | 250 (≈ 1000 µM) | inactive | 250 (≈ 1000 µM) | Activity (THP-1 [21]): Toxic; inhibition [22]: Active; Activity (THP-1 [23]): Toxic; MIC (Leptospira interrogans [20]): inactive; survival at 20 mg/kg [24]: 95%; Activity (THP-1 [25]): Non-Toxic; inhibition [26]: Active; Activity (THP-1 [27]): Non-Toxic; Activity (Leptospira interrogans [28]): 18.5; survival at 5 mg/kg [29]: 20%
9 | CC1(C)CC(=O)c2c(cc3ccccc3c2O)O1 |  |  |  |  |  |  | inactive | inactive |  | inactive |  | Active |  |  |  | inactive |  | 
10 | COc1cc(OC)c2c(O)c3c(cc2c1)OC(C)(C)CC3=O |  |  |  |  |  |  | inactive | inactive |  | inactive |  | inactive |  |  |  | inactive |  | 
11 | COc1cc(OC)cc(C2=C3C(=O)ON=C3CC(C)(C)O2)c1 |  |  |  |  |  |  | inactive | inactive |  | inactive |  | inactive |  |  |  | inactive |  | 
12 | COc1cc(OC)c2c(O)c3c(cc2c1)OC(C)CC3=O (configuration not stated) |  |  |  |  |  |  | inactive | inactive |  | inactive |  | inactive |  |  |  | inactive |  | 
13 | CC1(C)CC(O)=C2C(=O)c3ccccc3C=C2O1 |  |  |  |  |  |  | Active | inactive |  | inactive |  | Active |  |  |  | inactive |  | 
14 | CCC1=C2C(=O)ON=C2CC(C)(C)O1 | 250 (≈ 1280 µM) | 250 (≈ 1280 µM) | 250 (≈ 1280 µM) | 250 (≈ 1280 µM) | 125 (≈ 640 µM) | 125 (≈ 640 µM) | Active | inactive | 250 (≈ 1280 µM) | inactive | 250 (≈ 1280 µM) | Active | 250 (≈ 1280 µM) | 250 (≈ 1280 µM) | 250 (≈ 1280 µM) | inactive | 250 (≈ 1280 µM) | MIC (Leptospira interrogans [20]): inactive
15 | C[C@H]1c2cccc(O)c2C(=O)C2=C(O)[C@]3(O)C(=O)C(C(N)=O)=C(O)[C@@H](N(C)C)[C@@H]3[C@@H](O)[C@@H]21.O [DOXYCYCLINE] | 200 | 200 | 200 | 100 | 200 | 100 | Active | inactive | 200 | inactive | 100 | Active | 200 | 200 | 100 | inactive | 200 | MIC [14]: 100 µg/mL; Activity [30]: Active
16 | CC1=C2C(=O)ON=C2CC(C)(C)O1 | 500 (≈ 2760 µM) | 250 (≈ 1380 µM) | 500 (≈ 2760 µM) | 250 (≈ 1380 µM) | 250 (≈ 1380 µM) | 250 (≈ 1380 µM) | inactive | inactive | 125 (≈ 690 µM) | inactive | 500 (≈ 2760 µM) | Active | 500 (≈ 2760 µM) | 250 (≈ 1380 µM) | 500 (≈ 2760 µM) | inactive | 500 (≈ 2760 µM) | MIC [14]: 500 µg/mL (≈ 2760 µM)
17 | CC1(C)CC2=NOC(=O)C2=C(c2ccccc2)O1 |  |  |  |  |  |  | inactive | inactive |  | inactive |  | inactive |  |  |  | inactive |  | 
18 | CC1(C)CC2=NOC(=O)C2=C(c2ccco2)O1 |  |  |  |  |  |  | inactive | inactive |  | inactive |  | inactive |  |  |  | inactive |  | 
